Experiment [1] has as its system Zika virus. As to the kind of experiment: Substrate activity at recombinant ZIKV NS3 pro domain fused NS2B protease at pH 7.4 after 30 mins by fluorescence assay. An outline of the steps: (§1)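 pH profile: NS2BLNNS3pro 1.64×10^-8 M with substrate 2.44×10^-5 M in citrate (pH 3.0), acetate (4.0, 5.0), MES (6.0), MOPS (7.0), Tris (7.4, 10.0) or HEPES (8.0); fluorescence increase followed at 37 °C over 30 min.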

Experiment [2] relates to Zika virus. As to the kind of experiment: Substrate activity at recombinant ZIKV NS3 pro domain fused NS2B protease by HPLC method.
Experiment [3] has as its system Zika virus. As to the kind of experiment: Substrate activity at recombinant ZIKV NS3 pro domain fused NS2B protease at pH 7.4.
The subject of experiment [4] is Zika virus. As to the kind of experiment: Substrate activity at recombinant ZIKV NS3 pro domain fused NS2B protease at pH 8 to 10 after 30 mins by fluorescence assay. An outline of the steps: as §1
In experiment [5] the test system is Zika virus. Kind of experiment: Substrate activity at recombinant ZIKV NS3 pro domain fused NS2B protease at pH 3 to 6 after 30 mins by fluorescence assay. An outline of the steps: as §1
Experiment [6] has as its system Zika virus. Kind of experiment: Substrate activity at 6.86x10'-6M of recombinant ZIKV NS3 pro domain fused NS2B protease. Conditions: in the assay text read “6.86x10'-10M” for “6.86x10'-6M”. An outline of the steps: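 Limit of detection: decreasing amounts of recombinant NS2BLNNS3pro titrated against substrate at 2.44 × 10^-5 M in PBS pH 7.4, 37 °C, 30 min; fluorescence read at 450 nm (Ex 320 nm); detection limit from fluorescence increase versus enzyme concentration; triplicate.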

Experiment [7] in a line: Selectivity ratio of substrate activity at recombinant ZIKV NS3 pro domain fused NS2B protease to substrate activity at West Nile virus protease.
The subject of experiment [8] is Zika virus. As to the kind of experiment: Substrate activity at recombinant ZIKV NS3 pro domain fused NS2B protease assessed as Km in PBS at pH 7.4 after 30 mins. An outline of the steps: (§2)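 Kinetic constants determined in PBS pH 7.4 with the recombinant NS2BLNNS3pro; cleavage followed by ABZ fluorescence (Ex 320, Em 450 nm) at 37 °C; initial rates fitted and KM, kcat obtained from double-reciprocal Michaelis-Menten plots.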

Experiment [9] deals with Zika virus. As to the kind of experiment: Substrate activity at recombinant ZIKV NS3 pro domain fused NS2B protease assessed as Kcat in PBS at pH 7.4 after 30 mins. An outline of the steps:
as §2

The test system of experiment [10] is Zika virus. Kind of experiment: Substrate activity at recombinant ZIKV NS3 pro domain fused NS2B protease assessed as ratio of Kcat to Km in PBS at pH 7.4 after 30 mins. An outline of the steps: as §2
Experiment [11] relates to Zika virus. Kind of experiment: Substrate activity at recombinant ZIKV NS3 pro domain fused NS2B protease assessed as Km in Tris-CHAPS-glycerol buffer at pH 7.4 after 30 mins. An outline of the steps:
(§3)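 Continuous fluorescence assay (Ex 320, Em 450 nm) in 10 mM Tris-HCl pH 7.4, 20% glycerol, 1 mM CHAPS at 37 °C; substrate (1.0×10-7 to 4×10^-5 M final) added to 1.64×10^-8 M NS2BLNNS3pro. Initial rates from linear portions, inner-filter corrected; KM and kcat from double-reciprocal Michaelis-Menten plots; triplicate, SD ≤20%.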

Experiment [12] relates to Zika virus. As to the kind of experiment: Substrate activity at recombinant ZIKV NS3 pro domain fused NS2B protease assessed as Kcat in Tris-CHAPS-glycerol buffer at pH 7.4 after 30 mins. An outline of the steps:
as §3

Experiment [13] concerns Zika virus. Kind of experiment: Substrate activity at recombinant ZIKV NS3 pro domain fused NS2B protease assessed as ratio of Kcat to Km in Tris-CHAPS-glycerol buffer at pH 7.4 after 30 mins. An outline of the steps: as §3

The structures appear in SMILES notation. Active and inactive are the calls of the source. No cut-off for these calls is given here. Non-standard residues stand in square brackets, D forms with d. Residues, ends and D or L forms follow the SMILES beside them. Tyr(3-NO2) = N[C@@H](Cc1ccc(O)c([N+](=O)[O-])c1)C(=O)O; 2Abz = Nc1ccccc1C(=O)O

Consider `CC(C)[C@H](NC(=O)c1ccccc1N)C(=O)N[C@@H](CCCCN)C(=O)N[C@@H](CCCCN)C(=O)N[C@@H](CCCNC(=N)N)C(=O)N[C@@H](C)C(=O)N[C@@H](C)C(=O)N[C@@H](Cc1c[nH]c2ccccc12)C(=O)N[C@@H](Cc1ccc(O)c([N+](=O)[O-])c1)C(N)=O` (H-[2Abz]VKKRAAW[Tyr(3-NO2)]-NH2), for which the result in the experiment on Zika virus [1], with Zika virus [2], in the experiment on Zika virus [3], in the experiment with Zika virus [4] and in the experiment on Zika virus [6] was Active. Moreover, the result in the experiment with Zika virus [5] was inactive. The Ratio in experiment [7] amounted to 200. Further, the results for the Km in the experiment on Zika virus [8] and in the experiment on Zika virus [11] were 6.97 µM and 1.23 µM, respectively. Also, the kcat came to 16.3 s⁻¹ in the experiment on Zika virus [9] and 151 s⁻¹ in the experiment on Zika virus [12]. Also, the values for the kcat/Km with Zika virus [10] and with Zika virus [13] were 2.32 ×10⁶ /M/s and 1.26 ×10⁸ /M/s, respectively.

Take `CC(C)[C@H](NC(=O)c1ccccc1N)C(=O)N[C@@H](CCCCN)C(=O)N[C@@H](CCCCN)C(=O)N[C@@H](CCCNC(=N)N)C(=O)N[C@@H](C)C(=O)N[C@@H](C)C(=O)N[C@@H](CC(=O)O)C(=O)N[C@@H](Cc1ccc(O)c([N+](=O)[O-])c1)C(N)=O` (H-[2Abz]VKKRAAD[Tyr(3-NO2)]-NH2): in the experiment with Zika virus [1], the outcome was Active.

As for `CC(C)[C@H](NC(=O)c1ccccc1N)C(=O)N[C@@H](CCCCN)C(=O)N[C@@H](CCCCN)C(=O)N[C@@H](CCCNC(=N)N)C(=O)N[C@@H](C)C(=O)N[C@@H](C)C(=O)N[C@@H](CCC(=O)O)C(=O)N[C@@H](Cc1ccc(O)c([N+](=O)[O-])c1)C(N)=O` (H-[2Abz]VKKRAAE[Tyr(3-NO2)]-NH2), in the experiment with Zika virus [1], the outcome was Active.

As to `CC(=O)N[C@H](CCCNC(=N)N)C(=O)N[C@@H](CCCCN)C(=O)N[C@@H](CCCN)C(=O)N[C@@H](CCCNC(=N)N)C(=O)Nc1ccc2c(CC(N)=O)cc(=O)oc2c1`, the kcat/Km in the experiment with Zika virus [13] was determined as 1.1 ×10⁶ /M/s.

For orientation: Km means the substrate concentration at which the rate is half of its maximum. The term kcat denotes the maximal rate divided by the concentration of active sites.

Source of the values: ChEMBL document CHEMBL4266009, “One Step Beyond: Design of Substrates Spanning Primed Positions of Zika Virus NS2B-NS3 Protease” (ACS Med Chem Lett, 2018).
